By IC50 is commonly meant the concentration that inhibits the measured activity by half.

The target in assay [1] is T1, 5-hydroxytryptamine receptor 1A (Rattus norvegicus, UniProt P19327).
T1 sequence (P19327 whole entry): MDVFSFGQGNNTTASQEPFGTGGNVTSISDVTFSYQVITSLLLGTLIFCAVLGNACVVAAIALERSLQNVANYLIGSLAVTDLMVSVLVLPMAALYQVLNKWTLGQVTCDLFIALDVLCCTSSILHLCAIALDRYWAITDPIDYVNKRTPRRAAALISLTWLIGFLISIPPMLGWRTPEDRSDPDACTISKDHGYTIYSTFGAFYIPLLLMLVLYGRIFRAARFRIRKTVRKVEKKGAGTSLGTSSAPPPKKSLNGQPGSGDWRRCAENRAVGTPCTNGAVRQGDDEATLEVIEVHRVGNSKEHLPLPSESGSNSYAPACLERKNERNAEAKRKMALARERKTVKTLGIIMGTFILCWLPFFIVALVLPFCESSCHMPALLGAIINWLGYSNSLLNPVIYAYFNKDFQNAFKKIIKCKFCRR
Put plainly: In vitro binding affinity measured on serotonin 5-hydroxytryptamine 1A receptor using [3H]8-OH-DPAT as radioligand.

Assay [2] addresses T2, Adrenergic receptor alpha-1 (Rattus norvegicus, UniProt P15823+P23944+P43140).
T2 sequence (P15823 whole entry): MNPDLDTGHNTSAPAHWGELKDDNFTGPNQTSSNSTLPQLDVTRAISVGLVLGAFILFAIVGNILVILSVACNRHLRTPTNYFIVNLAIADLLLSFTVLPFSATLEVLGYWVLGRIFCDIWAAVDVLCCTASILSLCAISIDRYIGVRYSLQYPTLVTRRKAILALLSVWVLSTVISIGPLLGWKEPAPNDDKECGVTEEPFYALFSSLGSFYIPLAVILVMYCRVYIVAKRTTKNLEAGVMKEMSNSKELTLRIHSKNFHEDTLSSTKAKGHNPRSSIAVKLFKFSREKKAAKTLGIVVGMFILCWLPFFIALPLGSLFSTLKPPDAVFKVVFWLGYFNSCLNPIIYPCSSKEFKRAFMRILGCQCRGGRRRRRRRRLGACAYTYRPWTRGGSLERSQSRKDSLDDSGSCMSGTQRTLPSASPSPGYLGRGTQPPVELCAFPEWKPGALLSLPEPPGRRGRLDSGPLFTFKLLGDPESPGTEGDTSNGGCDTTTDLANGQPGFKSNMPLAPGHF
T2 sequence (P23944 whole entry): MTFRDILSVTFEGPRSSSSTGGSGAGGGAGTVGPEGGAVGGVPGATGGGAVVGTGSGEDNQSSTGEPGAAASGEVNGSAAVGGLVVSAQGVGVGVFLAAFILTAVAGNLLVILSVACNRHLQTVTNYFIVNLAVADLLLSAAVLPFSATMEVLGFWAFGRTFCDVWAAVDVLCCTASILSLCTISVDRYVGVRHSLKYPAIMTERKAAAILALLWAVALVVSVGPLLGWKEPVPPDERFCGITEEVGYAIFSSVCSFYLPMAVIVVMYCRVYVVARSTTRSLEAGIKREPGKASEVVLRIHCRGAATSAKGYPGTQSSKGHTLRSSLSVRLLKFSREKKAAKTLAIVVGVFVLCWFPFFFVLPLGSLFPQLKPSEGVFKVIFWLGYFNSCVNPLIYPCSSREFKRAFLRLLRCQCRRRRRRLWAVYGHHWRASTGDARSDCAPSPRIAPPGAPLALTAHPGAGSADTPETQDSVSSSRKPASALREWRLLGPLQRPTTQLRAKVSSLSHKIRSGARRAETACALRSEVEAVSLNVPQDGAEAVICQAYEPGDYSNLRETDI
T2 sequence (P43140 whole entry): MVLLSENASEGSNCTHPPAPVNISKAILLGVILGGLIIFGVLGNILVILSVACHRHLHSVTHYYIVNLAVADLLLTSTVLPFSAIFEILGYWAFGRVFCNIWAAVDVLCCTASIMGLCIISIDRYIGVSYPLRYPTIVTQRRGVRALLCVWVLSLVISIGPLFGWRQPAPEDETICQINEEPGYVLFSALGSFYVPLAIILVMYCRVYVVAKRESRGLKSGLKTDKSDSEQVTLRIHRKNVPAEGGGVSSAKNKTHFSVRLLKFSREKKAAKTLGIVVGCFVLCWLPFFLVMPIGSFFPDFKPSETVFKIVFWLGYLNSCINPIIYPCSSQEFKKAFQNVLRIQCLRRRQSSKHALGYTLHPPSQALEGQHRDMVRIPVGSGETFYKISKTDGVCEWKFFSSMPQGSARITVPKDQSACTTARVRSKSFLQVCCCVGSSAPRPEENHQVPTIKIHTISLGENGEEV
Put plainly: In vitro binding affinity measured on alpha-1 adrenergic receptor using [3H]prazosin as radioligand. It is filed as protein assay.

The target of assay [3] is T3, D(2) dopamine receptor (Rattus norvegicus, UniProt P61169). Put plainly: The compound was evaluated for the binding affinity towards Dopamine receptor D2 binding site using [3H]spiroperidol. The method in brief: (§1)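 IC50 came from 7–9 drug concentrations in triplicate, over 2–4 independent experiments, analysed with EBDA. Specific binding exceeded 75% of total.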
T3 sequence (P61169 whole entry): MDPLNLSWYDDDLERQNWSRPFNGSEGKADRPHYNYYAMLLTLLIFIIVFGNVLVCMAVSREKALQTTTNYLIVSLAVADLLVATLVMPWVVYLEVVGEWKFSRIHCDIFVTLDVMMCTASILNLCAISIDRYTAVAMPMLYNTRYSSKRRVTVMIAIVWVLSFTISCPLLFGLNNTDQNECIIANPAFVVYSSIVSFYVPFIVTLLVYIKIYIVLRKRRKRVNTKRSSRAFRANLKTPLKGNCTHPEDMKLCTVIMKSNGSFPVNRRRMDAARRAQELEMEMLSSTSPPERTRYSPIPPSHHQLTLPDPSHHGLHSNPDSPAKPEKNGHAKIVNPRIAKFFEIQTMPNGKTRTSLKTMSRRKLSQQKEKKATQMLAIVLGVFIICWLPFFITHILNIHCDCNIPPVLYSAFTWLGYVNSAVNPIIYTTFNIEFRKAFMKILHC
A short description of assay [4]: Selectivity as the ratio of IC50 value against alpha-1 receptor to that of 5-hydroxytryptamine 1A receptor. In short, it runs like this:
(§2)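 Ratio of the α1 IC50 to the 5-HT1A IC50 ([3H]-8-OH-DPAT, rat cortex). For α1, male Sprague-Dawley rat cortex membranes were prepared in 50 mM Tris-HCl pH 7.7 with 10 μM pargyline and 0.1% ascorbate.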

The test system of assay [5] is Dopamine D2 receptor and serotonin 1a receptor (Rattus norvegicus). Put plainly: Selectivity as the ratio of IC50 value against D-2 receptor to that of 5-hydroxytryptamine 1A receptor.
The target in assay [6] is Serotonin 2 (5-HT2) receptor (Rattus norvegicus, UniProt P30994+P08909+P14842). Put plainly: In vitro binding affinity measured on serotonin 5-hydroxytryptamine 2 receptor using [3H]ketanserin as radioligand. It is filed as protein assay.
Assay [7] has as its target T3, D(2) dopamine receptor. Put plainly: In vitro binding affinity measured on dopamine receptor D2 using [3H]spiroperidol as radioligand. The method in brief: as §1
For another assay, the species on record is Cavia porcellus. Put plainly: Selectivity as the ratio of IC50 value against sigma receptor to that of 5-HT1A receptor. In short, it runs like this: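 Ratio of the σ IC50 to the 5-HT1A IC50. For σ, a P2 membrane fraction was prepared from whole male guinea pig brain without cerebellum in 50 mM Tris-HCl pH 7.4. [3H]DTG was 0.90 nM final, incubated 90 min at 25 °C, then filtered and counted. IC50 values came from 7–9 concentrations in triplicate (EBDA).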

The nature of assay [8]: Selectivity ratio of IC50 value against D-2 receptor to that of 5-HT1A receptor. In short, it runs like this:
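Ratio of the D-2 IC50 to the 5-HT1A IC50. […] Each IC50 came from 7–9 concentrations in triplicate over 2–4 experiments (EBDA).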

Assay [9] addresses Serotonin 1a (5-HT1a) receptor/Adrenergic receptor alpha-1 (Rattus norvegicus) (UniProt P15823+P23944+P43140+P19327). Put plainly: Selectivity ratio of IC50 value against alpha-1 receptor to that of 5-HT1A receptor. It is filed as protein assay. The method in brief: as §2

Turning to `COc1ccc2c(c1)C(NCCN1CCN(c3ccccc3OC)CC1)CCC2` (stereo not given), the IC50 in [1] came out at 40.3 nM; in assay [2] it was 1960 nM; at D(2) dopamine receptor [3], 1200 nM. The results for the Selectivity in assay [4] and in assay [5] were 49 and 30, respectively.
Turning to `COc1ccc2c(c1)C(CCCN1CCN(c3ccccn3)CC1)=CCC2`, the 50% inhibitory concentration (IC50) in assay [1] turned out to be 63.6 nM; in assay [6] it was 146 nM; in [2] it was 152 nM; at D(2) dopamine receptor [7], 778 nM. For the same compound, the Selectivity in the assay filed under Cavia porcellus is 3.9; in assay [8], 12; in assay [9], 2.4.
On to `COc1ccccc1N1CCN(CCNC2CCCc3c(OC)cccc32)CC1` (stereo not given), for which the IC50 amounted to 7.01 nM in [1], 3340 nM in assay [6], 149 nM in assay [2] and 618 nM on D(2) dopamine receptor [7]. Moreover, the Selectivity in the assay listed under Cavia porcellus amounted to 22; in [8], 88; in assay [9], 21.
As for `COc1ccc2c(c1)C(CCCN1CCN(c3cccc(C(F)(F)F)c3)CC1)CCC2` (stereo not given), the IC50 in assay [1] stood at 88.4 nM; in assay [6] it was 391 nM; in assay [2], 2930 nM; at D(2) dopamine receptor [7] it was 1330 nM. The Selectivity in the assay listed under Cavia porcellus is 0.99; in [8] it was 15; in assay [9], 33.
`COc1ccc2c(c1)C(CCCN1CCN(c3ccccn3)CC1)CCC2` (stereo not given): the IC50 came out at 3.38 nM in assay [1], 288 nM in [6], 261 nM in [2] and 328 nM at D(2) dopamine receptor [7]. Further, the figures for the Selectivity (in the assay filed under Cavia porcellus; in assay [8]; in [9]) were 37, 97 and 77, respectively.
Consider `COc1ccccc1N1CCN(CCCC2=CCCc3c(OC)cccc32)CC1`, for which the IC50 turned out to be 8.8 nM in assay [1], 770 nM in assay [6], 32.3 nM in assay [2] and 17.4 nM on D(2) dopamine receptor [7]. Further, the Selectivity was determined as 3.8 in the assay filed under Cavia porcellus, 2 in [8] and 3.7 in assay [9].

Source of the values: ChEMBL document CHEMBL1128270 (J Med Chem, 1995).
